Among the data in ChEMBL document CHEMBL4808197, “Synthesis, docking, machine learning and antiproliferative activity of the 6-ferrocene/heterocycle-2-aminopyrimidine and 5-ferrocene-1H-Pyrazole derivatives obtained by microwave-assisted Atwal reaction as potential anticancer agents” (Bioorg Med Chem Lett, 2021) are IC50 values, retold here.

Common to all, as to type: functional, cell-based
One assay has as its system HL-60. The assay is described as follows: Antiproliferative activity against human HL-60 cells assessed as inhibition of cell proliferation measured by MTT assay. A digest of the protocol: (§1)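 Tumour cell panel: HCT116 (colorectal carcinoma), PC3 (prostate adenocarcinoma), HL60 (acute promyelocytic leukaemia), SNB19 (astrocytoma). Antiproliferative effect reported as half-maximal inhibitory concentration (IC50, µM) for each line.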

The subject of the next assay is SNB-19. The assay can be described thus: Antiproliferative activity against human SNB-19 cells assessed as inhibition of cell proliferation measured by MTT assay. The procedure, abridged:
as §1
In general terms: Tetrazolium dyes change colour on reduction, which living cells bring about.

The test system of a further assay is PC-3. The assay is described as follows: Antiproliferative activity against human PC-3 cells assessed as inhibition of cell proliferation measured by MTT assay. The procedure, abridged: as §1
The next assay relates to HCT-116. The assay can be described thus: Antiproliferative activity against human HCT-116 cells assessed as inhibition of cell proliferation measured by MTT assay. The procedure, abridged: as §1
In a further assay the test system is HeLa. The assay can be described thus: Cytotoxicity against human HeLa cells assessed as inhibition of cell viability.
The next assay relates to B16-F10. The assay can be described thus: Antiproliferative activity against mouse B16-F10 cells assessed as inhibition of cell proliferation.
For a further assay, the system named is A549. The assay is described as follows: Antiproliferative activity against human A549 cells assessed as inhibition of cell proliferation.

Molecules are shown by their SMILES.

Usually IC50 stands for the concentration that inhibits the measured activity by half. `Nc1nc(-c2ccccc2)cc(-c2cnn(-c3ccccc3)n2)n1`: the IC50 in the assay with HL-60 is 66.5 µM; in the assay on SNB-19, more than 200 µM; with PC-3, 142 µM; with HCT-116, 120 µM.

As to `Nc1ccc(-c2cc(-c3cnn(-c4ccccc4)n3)nc(N)n2)cc1`, the IC50 in the assay with HL-60 worked out at 68.2 µM; in the assay on SNB-19, 106 µM; with PC-3 it was 58.2 µM; in the assay on HCT-116, 95.3 µM.

On to `Nc1nc(-c2ccccc2)cc(-c2cccs2)n1`, for which the IC50 in the assay on HL-60 stood at 70.3 µM; in the assay with SNB-19, 85.1 µM; in the assay with PC-3, 33.6 µM; with HCT-116 it was 57 µM.

As to `Nc1nc(-c2ccccc2)cc(-c2ccc[nH]2)n1`, the IC50 in the assay with HL-60 stood at 29.3 µM; in the assay with SNB-19, 174 µM; in the assay on PC-3, 81.5 µM; in the assay with HCT-116, 55.5 µM.

As to `Nc1nc(-c2ccccc2)cc(-c2cn(-c3ccccc3)nc2-c2ccc([N+](=O)[O-])cc2)n1`, the IC50 in the assay with HeLa turned out to be 5.47 µM.

As to `Nc1nc(-c2ccc([N+](=O)[O-])cc2)cc(-c2cnn(-c3ccccc3)n2)n1`, the IC50 in the assay with HL-60 was more than 200 µM; in the assay with SNB-19, 132 µM; with PC-3, more than 200 µM; in the assay with HCT-116, 133 µM.

As for `Cc1ccc(-c2cc(C(F)(F)F)nn2-c2ccc(S(N)(=O)=O)cc2)cc1` [CELECOXIB], the IC50 turned out to be 16.2 µM in the assay with B16-F10 and 16.3 µM in the assay with A549.
